The target in data set [1] is T1, Glucocorticoid receptor (Homo sapiens) (UniProt P04150).
T1 sequence (whole entry): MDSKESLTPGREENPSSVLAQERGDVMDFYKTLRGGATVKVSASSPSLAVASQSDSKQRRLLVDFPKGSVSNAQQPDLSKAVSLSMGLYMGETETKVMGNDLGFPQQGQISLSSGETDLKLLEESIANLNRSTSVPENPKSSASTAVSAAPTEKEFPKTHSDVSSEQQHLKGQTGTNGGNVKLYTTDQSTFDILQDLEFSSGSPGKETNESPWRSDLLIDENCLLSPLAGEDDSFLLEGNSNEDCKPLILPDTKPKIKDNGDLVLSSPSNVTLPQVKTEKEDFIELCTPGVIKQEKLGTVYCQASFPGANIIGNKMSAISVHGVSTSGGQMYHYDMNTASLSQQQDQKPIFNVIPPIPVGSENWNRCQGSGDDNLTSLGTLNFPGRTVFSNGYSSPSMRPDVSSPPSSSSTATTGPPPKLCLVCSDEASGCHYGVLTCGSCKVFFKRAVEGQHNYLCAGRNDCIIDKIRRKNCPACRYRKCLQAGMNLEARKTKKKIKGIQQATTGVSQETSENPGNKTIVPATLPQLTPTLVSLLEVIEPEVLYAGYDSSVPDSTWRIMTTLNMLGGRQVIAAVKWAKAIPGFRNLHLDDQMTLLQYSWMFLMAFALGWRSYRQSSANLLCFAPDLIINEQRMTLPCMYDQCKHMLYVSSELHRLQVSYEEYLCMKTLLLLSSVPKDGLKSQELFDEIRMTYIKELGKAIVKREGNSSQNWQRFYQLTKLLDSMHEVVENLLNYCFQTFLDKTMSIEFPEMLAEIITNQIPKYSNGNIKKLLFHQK
Briefly: Displacement of [3H]-dexamethasone from human glucocorticoid receptor expressed in HEK293 cells at 10 uM by scintillation counting based radioligand competition binding assay. Format: cell-based. The procedure, abridged: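 Competition binding with 0.3 nM [3H]-dexamethasone and 20 μg 293-GR lysate per well; nonspecific binding defined with 0.5 μM dexamethasone. Incubated overnight at 4 °C, free ligand removed with charcoal–dextran, then scintillation counting. Percent inhibition at 10 μM was calculated.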
In general terms: Loss of bound radioactivity is the signal in a displacement assay; it reports binding, not function.

Data set [2] deals with Rattus norvegicus. The data set can be described thus: Prevention of atypical antipsychotic quetiapine associated weight gain in Wistar rat at 10 mg/kg, po for 14 days. The class given is functional, organism-based. The procedure, abridged:
(§1)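 Prophylactic protocol in lean female Wistar rats (n = 9−10 per group). A dose response of test compound was given orally together with quetiapine at a fixed 10 mg/kg, concurrently for 14 days.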

Data set [3] is described as follows: Half life in rat at 3 mg/kg, po. The class given is ADME, organism-based. As to conditions: in vivo.
Data set [4] in a line: Half life in rat at 1 mg/kg, iv. Format: ADME, organism-based. The settings on record: in vivo.
In data set [5] the test system is Syrian golden hamster. The data set can be described thus: Increase in HDL level in high fat and high cholesterol diet fed Syrian golden hamster at 30 mg/kg, po qd for 14 days. The class given is functional, Mesocricetus auratus. The procedure, abridged:
(§2)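 Groups of Syrian golden hamsters (n = 6) kept on a high fat, high cholesterol diet for 14 days, dosed orally at 30 mg/kg once daily. Plasma HDL and LDL compared against untreated HFHC controls; mean with standard errors.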

Data set [6] can be described thus: Volume of distribution at steady state in rat at 1 mg/kg, iv. Format: ADME, organism-based. As to conditions: in vivo, read-out: Vdss.
Data set [7] can be described thus: AUC in rat at 1 mg/kg, iv. The class given is ADME, organism-based. As to conditions: in vivo.
Data set [8] relates to Syrian golden hamster. Briefly: Reduction in LDL level in high fat and high cholesterol diet fed Syrian golden hamster at 30 mg/kg, po qd for 14 days. The class given is functional. As to conditions: Mesocricetus auratus, 336 h. In short, it runs like this:
as §2

For data set [9], the system named is Rattus norvegicus. The data set can be described thus: Toxicity in Wistar rat model of atypical antipsychotic quetiapine-induced weight gain assessed as effect on food intake at 10 mg/kg, po for 14 days. The class given is organism-based. The settings on record: in vivo, 336 h. In short, it runs like this: as §1
A short description of data set [10]: Cmax in rat at 3 mg/kg, po. The class given is ADME, organism-based. The arrangement: dose 3 mg/kg, route oral. The settings on record: in vivo.
Data set [11] in a line: AUC in rat at 3 mg/kg, po. As to conditions: in vivo. Format: ADME, organism-based.
Data set [12] can be described thus: Oral bioavailability in rat at 3 mg/kg. As to conditions: in vivo. The class given is ADME, organism-based.
A short description of data set [13]: Clearance in rat at 1 mg/kg, iv. As to conditions: in vivo. Format: ADME, organism-based.
Data set [14] in a line: Tmax in rat at 3 mg/kg, po. Format: ADME, organism-based. The settings on record: in vivo.

Active and inactive are the calls of the source. The calls are words filed in the database; no cut-off is given here.

This note sets out measurements from ChEMBL document CHEMBL3603837, “Indole Glucocorticoid Receptor Antagonists Active in a Model of Dyslipidemia Act via a Unique Association with an Agonist Binding Site” (J Med Chem, 2015).

With `COc1cc(F)ccc1-c1c(CN(C)Cc2ccccc2)[nH]c2c(N)cc(F)cc12`, the result in data set [1] was inactive.
For `COc1cc(F)ccc1-c1c(CN(C)Cc2ccccc2)[nH]c2c(NS(C)(=O)=O)cc(C(C)C)cc12`, in the data set on Rattus norvegicus [2], the inhibition result is “Active”. Further, the half-life (commonly how long it takes for the measured level to halve) in data set [3] was 3.31 h; in data set [4], 3.96 h. The Activity was 73% with Syrian golden hamster [5] and “Non-toxic” in the data set on Rattus norvegicus [9]. Also, the Vd in data set [6] was 13.8 L/kg. Besides, the area under the curve (AUC) (as a rule, the area under the concentration-time curve, a measure of exposure) is 315 ng·h/mL in data set [7] and 488 ng·h/mL in data set [11]. For the same compound, testing at 30 mg/kg in the data set on Syrian golden hamster [8] gave an inhibition in vivo of 74%. In addition, the Cmax – broadly, the peak of the concentration-time curve – in data set [10] was found to be 63.3 ng/mL. Besides, the bioavailability (in general, dose-corrected exposure relative to a reference, in per cent) in data set [12] was determined as 51.9%. In addition, the clearance (in general, the volume of plasma or blood freed of the substance per unit of time) in data set [13] came to 58.2 mL/min/kg. The Tmax (as a rule, the time at which the peak concentration occurs) in [14] came to 4 h.
